Published values gathered from unrelated publications.
Lines come from different studies, so protocols differ.
Target: Voltage-gated inwardly rectifying potassium channel KCNH2 (KCNH2, Homo sapiens, UniProt Q12809)

For `N=C(CC(O)c1cc2c(F)cc(F)cc2c2cc(C(F)(F)F)ccc12)Nc1ccc(Br)cc1` (centres unmarked), the IC50 was 1.95 µM (ligand displacement; FP).
`CCOC(=O)C1=C(CN2CCC[C@@H]2C(=O)Nc2ccc(B(O)O)cc2)NC(c2nccs2)=N[C@H]1c1ccc(F)cc1Br` gave an IC50 of 6.54 µM (ion current; inhibitor; patch clamp; HEK293; pH 7.4).
`Cc1ccc2c(c1)C(=O)[C@]1(O)CCN(c3ccc4nc(C)ccc4c3)C1=N2` gave an IC50 of 5.4 µM (ion current; inhibitor).
`FC(F)(F)CN1CC(n2cc(Oc3ccn4nc(Cl)cc4n3)cn2)C1` gave an IC50 of > 30 µM (ion current; inhibitor; patch clamp).
`C=CCn1c(=O)c2cnc(Nc3ccc(N4CCN(C)CC4)cc3)nc2n1-c1ccc2c(n1)[C@@](O)(CC)CC2` gave an IC50 of > 30 µM (ion current; inhibitor).
For `Cc1ccc(OCC(=O)N[C@@H](Cc2c[nH]c3ccccc23)C(=O)OC(C)C)cc1`, the IC50 was > 50 µM (ion current; inhibitor; patch clamp; HEK293).
With `NC/C(=C\F)COc1cccc(Cn2c(=S)[nH]c(=O)c3[nH]cnc32)c1` the IC50 was > 100 µM (ion current; inhibitor).
The IC50 of `CC(C)(C)c1sc2ncnc(Oc3c(F)cccc3OC(F)(F)F)c2c1-c1ccc(Cl)cc1` is reported as ~28 µM (ion current; inhibitor; patch clamp).
